Dynein cargo inh = inhibitors of GR-EGFP nuclear translocation, primary screen, dynein cargo transport inhibitor project, imaging, high-content, 3617.4 mouse cells; test concentration mostly 20 µM; stimulated with dexamethasone, 1 µM; hits give low values; z-score, hits read low; hit rate 0.47% among 220,000;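 active = plate z-score of nuclear minus cytoplasmic receptor signal below a set negative limit, without overly bright fluorescence or cell loss, cut at about -3.5 in these data, passing the limit was not always enough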;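 also: z-score of nuclear minus cytoplasmic ring GR-EGFP intensity difference per well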
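Buffer or medium: Induction medium lacking tetracycline, stripped serum | Also added: Dexamethasone agonist, 1.0 µM final, for 30 min | Timing: 48 h induction, 1 h compound, 30 min dex at 37 °C | Detection: Formaldehyde fixation, Hoechst nuclear stain, 10x automated fluorescence imaging | Measure: Nuclear versus cytoplasmic GR-EGFP signal, averaged per well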
CHOP inhibitor = inhibitors of CHOP promoter induction, primary screen, cell-based, unfolded protein response, luciferase reporter. CHO-K1 CHOP-promoter luciferase, tunicamycin-induced, 15-18 h. inhibition, % at 10 µM. hit rate 3.8% among 220,000. AID 2732, 2010;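 active = compounds that reduced the stress-induced luciferase reporter signal by more than about 70% of percent inhibition, limit read from the data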
T cruzi inh = inhibitors of intracellular T. cruzi growth, primary screen, luminescence, NIH3T3 host cells; T. cruzi beta-gal in NIH3T3, 90 h; AID 1885, 2009; hit rate 1.4% among 300,000; inhibition, % (concentration not given with the values);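 active = mean inhibition across valid replicates above about 55%, limit read from the data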;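 also: signal also drops with host cell toxicity which is not excluded here; higher percent means less beta-gal luminescence so fewer parasites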
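Assay system: NIH/3T3 fibroblasts plus reporter T. cruzi. Amount: NIH/3T3 cells, 5,000 per well. Buffer or medium: DMEM, 2% fetal bovine serum. Doses: compound pinned at 50 nL/well, DMSO. Schedule: ≥90 h infection period, 3 h prior cell attachment. Signal: luminescent β-galactosidase signal after 60 min lysis. Read-out: parasite load inhibition, %.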
UPR XBP1 act = activators of adaptive XBP1 UPR arm, primary screen, cell-based, CHO-XBP1 luciferase reporter, luminescence, uHTS. IRE1-XBP1 UPR activation; percent of tunicamycin response, DMSO as zero. activation, % at 20 µM. hit rate 0.33% among 330,000;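 active = versus positive control, 20 µM dose yields 30% or more activation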
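Material: CHO-XBP1 cells stably carrying IRE1-XBP1-driven luciferase reporter / Amount: 1000 cells per well / Compound: 20 µM, 1% DMSO / Times: 6 h treatment, 37 °C / Detection: luciferase luminescence / Measure: % activation of reporter signal versus tunicamycin and DMSO controls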
CHOP UPR activ = activators of apoptotic CHOP UPR arm, primary screen, cell-based, CHO-CHOP luciferase reporter, luminescence, uHTS; UPR activation; percent of tunicamycin response over DMSO baseline; activation, % at 10 µM; hit rate 0.34% among 330,000;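 active = at 10 µM dose, activation of 40% or more, normalized to positive control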
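Material: CHO-CHOP cells, stable luciferase reporter of PERK-eIF2a-CHOP signalling; quantity: 500 reporter cells seeded per well; buffer or medium: F12 medium containing 10% fetal bovine serum; compound: one dose, 10 µM in 0.5% DMSO; incubation: 6 h compound treatment, 37 °C; measured by: Steady-Glo luciferase luminescence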
L major viab = Leishmania major promastigote growth inhibition, primary screen | Leishmania major promastigotes, resazurin fluorescence viability | inhibition, % at 10 µM | hit rate 9% among 200,000 | AID 1063, 2008; in the data active = inhibition above about 50%;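 also: promastigotes grown with compound for 44 hours at 28 °C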
L major 1uM = Leishmania major promastigote growth inhibition, confirmation, 1 µM repeat of primary hits | hit rate 13% among 1,100 | shares compounds with L major viab | inhibition, % at 1 µM | L. major promastigote growth, resazurin fluorescence, 48 h | AID 1258, 2008;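 active = inhibition above about 50% in both repeat tests, limit read from the data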
Hits are given with their value; – = inactive; · = no result shown. This excerpt belongs to a sample that is enriched for hits.

SMILES | Dynein cargo inh | CHOP inhibitor | T cruzi inh | UPR XBP1 act | CHOP UPR activ | L major viab | L major 1uM
CNS(=O)(=O)c1cnccc1N1CCN(C)CC1 | – | – | – | – | – | – | ·
Nc1c(C(O)(C(F)(F)F)C(F)(F)F)cc(C(O)(C(F)(F)F)C(F)(F)F)c2ccccc12 | – | 95 | – | – | – | 100 | –
CCC(C)(C)NC(=O)C(c1ccc(OC)cc1)N(C(=O)CCC(=O)Nc1cc(C)on1)c1ccccc1F (stereo unspecified) | · | · | – | – | – | · | ·
CCC(C)C(=O)Nn1c(C2CC2)nc2cc(OC)c(OC)cc2c1=O (stereo unspecified) | – | – | – | – | – | – | ·
CCCn1c(CN2CCN(C(=O)OCC)CC2)nc2cc(NC(=O)CC)ccc21 | · | · | – | – | – | · | ·
COc1ccc(-c2cc3nc(-c4ccccc4)cc(N4CCC5(CC4)OCCO5)n3n2)cc1 | – | – | – | – | – | 80 | –
O=C1CC(N2CCC(c3nc4ccccc4o3)CC2)C(=O)N1c1ccc(F)cc1 (stereo unspecified) | – | – | – | – | – | – | ·
CCNC(=S)N(Cc1c(C)noc1C)c1ccccc1 | – | – | – | – | – | 51 | –
Cc1cc(/C=N/n2cnnc2)c(C)n1-c1cccc(Cl)c1 | – | – | – | – | – | 85 | –
Cc1c(NC(=S)NNC(=O)CCC(=O)O)c(=O)n(-c2ccccc2)n1C | – | – | – | – | – | · | ·
Cc1ccc(N/N=C(\C#N)C(=N)N2CCCCCC2)cc1 | – | – | – | – | – | 61 | –
O=C(/C=C/c1ccccc1[N+](=O)[O-])c1ccccc1Br | – | – | – | – | – | 100 | –
O=C1N/C(=N/S(=O)(=O)Cc2ccccc2)S/C1=C/c1ccc2c(c1)OCO2 | – | – | – | – | – | · | ·
CC1(C)COC(c2cc([N+](=O)[O-])ccc2Cl)=N1 | – | – | – | – | – | – | ·
CCOC(=O)N1CCN(C(=O)c2ccc3c(c2)sc2nc(-c4ccccc4)cn23)CC1 | – | – | – | – | – | 58 | –
Cc1cc(C(F)(F)F)nn1CC(=O)Nc1ccc(Br)c2cccnc12 | – | – | – | – | – | 96 | –
O=C(Nc1cccn(Cc2ccccc2)c1=O)NC1CCCCC1 | – | – | – | – | – | 78 | –
COc1ccc(C(=O)N2CCN(c3ccccc3)CC2)cc1S(=O)(=O)N1CCCC1 | · | · | – | – | – | · | ·
COc1ccccc1Oc1cc(C#N)c(C#N)cc1-n1nnc2ccccc21 | – | – | – | – | – | 98 | –
CCOC(=O)C1(CCOc2ccccc2)CCN(Cc2ccc(O)cc2)CC1 | · | · | – | – | – | · | ·
c1ccc(CCSc2nccn2-c2ccccc2)cc1 | – | – | – | – | – | – | ·
Cc1ccc(Nc2ccc(C(=O)NC3CCCCC3)cn2)cc1 | – | – | – | – | – | · | ·
Cc1cc(C)c(S(=O)(=O)N2CCOC2CNC(=O)C(=O)NCCCN2CCOCC2)c(C)c1 (stereo unspecified) | · | · | – | – | – | · | ·
Cc1cccc2c(CC(=O)O)noc12 | – | – | – | – | – | 79 | –
Cc1nc2ccc(Cl)cc2c(-c2ccccc2F)c1CC(=O)O | – | – | – | – | – | 62 | –
SMILES | Dynein cargo inh | CHOP inhibitor | T cruzi inh | UPR XBP1 act | CHOP UPR activ | L major viab | L major 1uM
COc1ccc(/C=N/Nc2nccnc2Cl)c(OC)c1 | – | – | – | – | – | – | ·
CCOc1ccc(NC(=S)N2CCC(N(C)CCN3CCOCC3)CC2)cc1 | – | – | – | – | – | – | ·
COc1ccc(Cl)cc1NC(=O)CN(C)CC(=O)Nc1ccc(C)cc1Br | – | – | · | – | – | – | ·
CC(C)Cn1c(N)c(C(=O)CSc2ccccc2)c(=O)n(C)c1=O | – | – | – | · | · | 51 | –
Cc1noc(C)c1COc1cccc(C(=O)Nc2ccc3c(c2)OCO3)c1 | – | – | – | – | – | – | ·
C=CCc1c(C)nc(SC)nc1Nc1ccc(C)cc1 | – | – | – | – | – | 97 | –
Cc1ccc(CNc2ccc(N3CCOCC3)cc2)s1 | – | – | – | – | – | 81 | –
CC(C)(C)c1ccc(OCCNC(=O)c2ncn[nH]2)cc1 | – | – | – | – | – | 70 | –
COC(=O)CN1C(c2ccc(Cl)cc2)=Nc2ccc(Cl)cc2C1c1ccccc1 (stereo unspecified) | – | – | – | – | – | 65 | –
CSc1nc(C)c2c(c1C#N)CCCC2 | – | 92 | – | – | – | 62 | –
COc1ccc(CN(C(=S)Nc2ccccc2)C2CC(=O)N(c3ccc(Cl)cc3)C2=O)cc1 (stereo unspecified) | – | 72 | – | – | – | 99 | –
COC(=O)c1cn(NC(=O)c2ccc([N+](=O)[O-])cc2Cl)c(=O)c2ccccc12 | – | – | – | – | – | – | ·
CCOC(=O)c1c2c(n(C)c1C)C(=O)C(=O)c1ccc(Br)cc1-2 | – | · | – | – | – | 100 | 98
COC(=O)c1c(NC(=O)c2c(C)noc2C)sc2c1CCCCCC2 | – | – | · | · | · | – | ·
COC(=O)c1ccc(COc2ccc(C3C4=C(CCCC4=O)Nc4onc(C)c43)cc2)cc1 (stereo unspecified) | – | – | – | – | – | 100 | 55
Cc1nn(Cc2n[nH]c(=S)n2Cc2ccccc2)c(C)c1Cl | – | – | – | – | – | 90 | –
CC(C)(C)c1ccc(-c2nc(C=O)c3ccccn23)cc1 | – | – | – | – | – | 63 | –
COc1ccccc1N=c1scc(-c2ccc3c(c2)NC(=O)CO3)n1CC1CCCO1 (stereo unspecified) | – | – | – | – | – | – | ·
CCOC(=O)c1c(NC(=O)Cn2cnc([N+](=O)[O-])n2)sc(C)c1C | – | – | 72 | – | – | 52 | –
COC(=O)c1cc(NC(=O)c2ccc(Cn3cc(Cl)cn3)o2)cc(C(=O)OC)c1 | – | – | – | – | – | – | ·
CN(Cc1cnn(C)c1)C(=O)C1CCCCC1C(=O)O (stereo unspecified) | – | – | · | – | – | 54 | –
O=C(COc1cccc(F)c1)Nc1nc(-c2ccncc2)cs1 | · | · | · | – | – | · | ·
Cc1ccnc2ccc(-c3nc4ccccc4o3)cc12 | – | · | · | – | – | – | ·
CCC(C)NC(=O)c1cc2cc3ccc(OC)cc3nc2s1 (stereo unspecified) | – | – | – | – | – | – | ·
O=C(Nc1nccs1)c1sc2ccccc2c1Cl | – | – | – | – | – | – | ·
COc1ccc(N2C3=[N+](CC2(C)O)c2ccccc2CC3)cc1 (stereo unspecified) | – | – | – | – | – | 90 | –
O=C(OCc1ccccc1)c1cn(-c2ccccc2)nc1-c1ccncc1 | – | – | 57 | – | – | 69 | –

Screens deposited in PubChem by several laboratories.
